Source: ChEMBL document CHEMBL4828708 (Eur J Med Chem, 2021)
Activity calls are given as the source filed them. No cut-off for these calls is given here.

Assays:
Adenosine receptor A1 = target: T1, Adenosine receptor A1 (Homo sapiens, UniProt P30542); assay: Displacement [3H]DPCPX from human adenosine A1 receptor expressed in CHO cell membrane incubated for 60 mins by microplate beta scintillation counting based radioligand inhibition assay; type: cell membranes
T1 sequence (P30542 whole entry): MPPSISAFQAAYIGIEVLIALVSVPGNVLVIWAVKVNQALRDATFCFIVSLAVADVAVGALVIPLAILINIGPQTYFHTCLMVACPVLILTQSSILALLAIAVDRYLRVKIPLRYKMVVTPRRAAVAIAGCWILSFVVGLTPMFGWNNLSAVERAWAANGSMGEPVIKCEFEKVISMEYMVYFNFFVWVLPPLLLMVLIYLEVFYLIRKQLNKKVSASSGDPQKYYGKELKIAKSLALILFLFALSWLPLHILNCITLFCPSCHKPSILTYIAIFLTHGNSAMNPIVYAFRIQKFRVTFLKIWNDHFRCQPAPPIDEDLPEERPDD

Adenosine receptor A3 = target: T2, Adenosine receptor A3 (Homo sapiens, UniProt P0DMS8); assay: Displacement of [3H]NECA from human adenosine A3 receptor expressed in HeLa cell membrane incubated for 180 mins by microplate beta scintillation counting based radioligand inhibition assay; type: cell membranes
T2 sequence (P0DMS8 whole entry): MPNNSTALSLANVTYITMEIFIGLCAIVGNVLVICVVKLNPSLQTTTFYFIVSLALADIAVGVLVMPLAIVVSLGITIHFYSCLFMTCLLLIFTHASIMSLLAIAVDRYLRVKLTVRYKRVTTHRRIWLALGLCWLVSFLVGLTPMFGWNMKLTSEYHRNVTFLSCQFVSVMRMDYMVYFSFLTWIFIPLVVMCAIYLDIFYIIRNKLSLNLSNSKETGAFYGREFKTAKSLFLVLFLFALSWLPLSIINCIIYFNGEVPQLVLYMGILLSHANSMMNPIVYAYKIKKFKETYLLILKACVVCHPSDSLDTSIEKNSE

Adenosine receptor A2a [1] = target: T3, Adenosine receptor A2a (Homo sapiens, UniProt P29274); assay: Displacement of [3H]CGS21680 from human adenosine A2A receptor expressed in HEK293 cell membrane incubated for 30 mins by microplate beta scintillation counting based radioligand inhibition assay
T3 sequence (P29274 whole entry): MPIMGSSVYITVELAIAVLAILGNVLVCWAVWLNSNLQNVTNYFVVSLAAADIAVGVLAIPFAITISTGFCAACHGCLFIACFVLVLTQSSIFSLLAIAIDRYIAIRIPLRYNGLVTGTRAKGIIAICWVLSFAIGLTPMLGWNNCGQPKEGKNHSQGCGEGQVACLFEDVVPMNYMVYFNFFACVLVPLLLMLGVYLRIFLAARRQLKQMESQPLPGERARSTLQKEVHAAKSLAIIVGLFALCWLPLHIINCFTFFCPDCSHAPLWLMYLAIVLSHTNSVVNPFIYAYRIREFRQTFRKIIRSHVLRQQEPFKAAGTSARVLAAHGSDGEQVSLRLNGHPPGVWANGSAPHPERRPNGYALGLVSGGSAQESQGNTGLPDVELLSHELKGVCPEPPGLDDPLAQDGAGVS

[2] = target: T4, Adenosine receptor A3 (Homo sapiens) (UniProt P0DMS8); assay: Displacement of [3H]NECA from human adenosine A3 receptor expressed in HEK293 cell membrane at 10 uM incubated for 180 mins by microplate beta scintillation counting based radioligand inhibition assay relative to control
T4 sequence (whole entry): T2 sequence (P0DMS8 whole entry)

Adenosine receptor A2b = target: T5, Adenosine receptor A2b (Homo sapiens, UniProt P29275); assay: Displacement of [3H]DPCPX from human adenosine A2B receptor expressed in HEK cell membrane incubated for 30 mins by microplate beta scintillation counting based radioligand inhibition assay; type: cell membranes
T5 sequence (P29275 whole entry): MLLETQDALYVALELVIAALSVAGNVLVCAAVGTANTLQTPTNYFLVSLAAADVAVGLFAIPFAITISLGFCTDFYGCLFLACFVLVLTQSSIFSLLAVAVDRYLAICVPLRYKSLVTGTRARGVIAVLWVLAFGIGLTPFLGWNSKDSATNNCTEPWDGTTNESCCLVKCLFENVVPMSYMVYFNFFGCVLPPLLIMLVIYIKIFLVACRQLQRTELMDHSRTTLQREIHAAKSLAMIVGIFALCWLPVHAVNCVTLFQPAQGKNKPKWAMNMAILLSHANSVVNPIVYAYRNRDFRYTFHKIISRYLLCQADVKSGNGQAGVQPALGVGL

Adenosine receptor A2a [3] = target: T3, Adenosine receptor A2a; assay: Displacement of [3H]ZM241385 from human adenosine A2A receptor expressed in HeLa cells by beta scintillation counting analysis; type: cell-based
Blood [4] = assay: Inhibition of ADP-stimulated platelet aggregation in human whole blood assessed as decrease in platelet activation measured upto 15 mins by whole blood aggregometry assay; type: functional, tissue-based
Outline: (§1)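 Human whole blood was pre-incubated 5 min with compound dissolved in 0.1% DMSO, or with 0.1% DMSO alone. Test concentrations were 10, 30 or 50 μM. Aggregation was triggered with 6.4 μM ADP or 1 μg/mL collagen and monitored for up to 15 min on a five-channel Multiplate analyzer. Read-out was area under the aggregation curve, n = 13 donors, paired Student's t-test.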

Blood [5] = assay: Inhibition of collagen-stimulated platelet aggregation in human whole blood assessed as decrease in platelet activation measured upto 15 mins by whole blood aggregometry assay; type: functional, tissue-based; outline: as §1
[6] = target: T6, Adenosine receptor A2b (Homo sapiens) (UniProt P29275); assay: Displacement of [3H]DPCPX from human adenosine A2B receptor expressed in HEK cell membrane at 10 uM incubated for 30 mins by microplate beta scintillation counting based radioligand inhibition assay relative to control; type: cell membranes; conditions: HEK293
T6 sequence (whole entry): T5 sequence (P29275 whole entry)

Blood [7] = assay: Inhibition of thrombus in human whole blood measured after 10 mins by microscopic analysis; type: functional, tissue-based
Outline: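 Citrated human blood labelled with anti-CD61-PE, given compound or 0.1% DMSO 5 min beforehand, recalcified with 1 mM CaCl2, then perfused through type I collagen-coated channels at 20 dyn/cm2 for 5 min. Fluorescent thrombus area summed per donor (thrombi >50 μm2). Paired t-test, n = 9.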

Compound	Ki (Adenosine receptor A1)	Ki (Adenosine receptor A3)	inhibition [2]	other results
CCNC(=O)[C@H]1O[C@@H](n2cnc3c(NCCCCc4ccccc4)ncnc32)[C@H](O)[C@@H]1O	803 nM			
Nc1nc(C#Cc2ccccc2)nc2c1ncn2[C@@H]1O[C@H](CO)[C@@H](O)[C@H]1O	646 nM	42 nM		Ki (Adenosine receptor A2a [1]): 1040 nM
Nc1ncnc2c1nc(C#Cc1ccccc1)n2[C@@H]1O[C@H](CO)[C@@H](O)[C@H]1O		856 nM		
Nc1nc(C#Cc2ccccc2)nc2c1ncn2[C@@H]1O[C@H](CO)[C@@H](O)[C@@H]1O		1230 nM		
Nc1ncnc2c1ncn2[C@@H]1O[C@H](CO)[C@@H](O)[C@H]1OCOCCCc1ccccc1			29%	
Nc1ncnc2c1nc(C#Cc1ccccc1)n2[C@H]1C[C@H](O)[C@@H](CO)O1		879 nM		Ki (Adenosine receptor A2a [1]): 1990 nM
CCNC(=O)[C@H]1O[C@@H](n2cnc3c(NCCCc4ccccc4)ncnc32)[C@H](O)[C@@H]1O		4.5 nM		Ki (Adenosine receptor A2b): 1380 nM; IC50 (Adenosine receptor A2a [3]): 14600 nM; inhibition (Blood [4]): Active; inhibition (Blood [5]): Active
Nc1ncnc2c1nc(CCc1ccccc1)n2[C@@H]1O[C@H](CO)[C@@H](O)[C@H]1O			8%	
Nc1ncnc2c1ncn2[C@H]1C[C@H](O)[C@@H](CO)O1			5%	inhibition [6]: 12%
OC[C@H]1O[C@@H](n2cnc3c(NCCCCc4ccccc4)ncnc32)[C@H](O)[C@@H]1O	864 nM			
OC[C@H]1O[C@@H](n2cnc3c(NCCCc4ccccc4)nc(Cl)nc32)C[C@@H]1O	13300 nM	8770 nM		inhibition [6]: 1%
Nc1nc(CCc2ccccc2)nc2c1ncn2[C@@H]1O[C@H](CO)[C@@H](O)[C@@H]1O			54%	
OC[C@H]1O[C@@H](n2cnc3c(NCCCc4ccccc4)ncnc32)[C@H](O)[C@@H]1O	78.8 nM	54.6 nM		inhibition (Blood [4]): Active; inhibition (Blood [7]): Active
Nc1ncnc2c1nc(CCc1ccccc1)n2[C@H]1C[C@H](O)[C@@H](CO)O1			44%	
Nc1nc(CCc2ccccc2)nc2c1ncn2[C@@H]1O[C@H](CO)[C@@H](O)[C@H]1O	1940 nM	8610 nM		
